# Source: PubChem BioAssay (several laboratories)
# Most compounds without a hit are left out; they make up all but 3.2% or so of the library.
# 14-3-3 Bad inh: disrupts binding of bovine 14-3-3 zeta to phospho-Bad peptide | P63103 | TR-FRET 14-3-3zeta/Dy647-pBad peptide displacement, 1 h | inhibition, % at 21.7 µM | actives 0.71% (n = 220,000);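 active = inhibition above about 70%, limit read from the data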
# Target sequence (P63103 whole entry, looked up): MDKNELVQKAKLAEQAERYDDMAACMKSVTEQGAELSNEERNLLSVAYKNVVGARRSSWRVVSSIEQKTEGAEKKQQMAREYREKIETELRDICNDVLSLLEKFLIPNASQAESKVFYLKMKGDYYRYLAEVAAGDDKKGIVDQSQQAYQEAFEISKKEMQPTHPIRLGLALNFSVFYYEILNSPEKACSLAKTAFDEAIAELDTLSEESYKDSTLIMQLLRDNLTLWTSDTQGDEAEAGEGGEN
# Hck-Nef inh: inhibitors of human Hck kinase activated by Nef. Recombinant Hck-YEEI plus Nef, Z-Lyte FRET kinase assay. actives 0.68% (n = 220,000). inhibition, % at 20 µM. P08631;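 active = Hck-Nef kinase inhibition above about 50%, limit read from the data; inactive = inhibition below that limit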
# Mcl1 Bid PPI: Mcl-1/Bid interaction inhibition | Q07820 | TR-FRET Mcl-1/Bid-Dy647 peptide binding, 1536-well | actives 0.97% (n = 220,000) | inhibition, % at 21.7 µM;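 active = compounds that cut the binding signal by more than half at the single screening dose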;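 note: His-tagged Mcl-1 with europium anti-His antibody binding Bid BH3 peptide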
# Calb biofilm kill: mixture kills Candida albicans biofilm cells; actives 0.02% (n = 120,000); inhibition, % at 7.6 µM; AID 1242; C. albicans biofilm persisters + clotrimazole, fluorescence viability; primary screen in compound mixtures of four per well;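 note: compounds exposed to preformed 24 h biofilms for 48 h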
#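 Test system: C. albicans biofilms. Buffer or medium: RPMI/MOPS medium, pH 7.0. Timing: 48 h compound exposure at 37 °C. Technique: Alamar Blue fluorescence. Evaluation: percent inhibition of biofilm viability.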
# Bim-Mcl-1: inhibitors of Bim-Mcl-1 interaction, human; Bead-based flow cytometry, Bim peptide-Mcl-1 binding; inhibition, % at 10 µM; actives 0.1% (n = 190,000); AID 1009; in the data active = inhibition above about 40%
# Mcl1-Noxa inh: disrupts binding of human Mcl-1 to Noxa peptide | TR-FRET Mcl-1/Noxa peptide binding, 2 h | inhibition, % at 21.7 µM | actives 1.5% (n = 220,000) | AID 1022;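 active = compounds that cut the protein-peptide binding signal by more than 50% relative to plate controls in a single-dose test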;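 note: His-tagged Mcl-1 with rhodamine Noxa BH3 peptide and terbium anti-His antibody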
# Hits are given with their value; – = inactive; · = not tested or not shown; + = active, no number; [ ] = remark or other dose.
SMILES,14-3-3 Bad inh,Hck-Nef inh,Mcl1 Bid PPI,Calb biofilm kill,Bim-Mcl-1,Mcl1-Noxa inh
COc1cc(/C=C2\SC(=O)N(Cc3ccc(F)cc3)C2=O)cc([N+](=O)[O-])c1O,–,–,–,–,–,97
C=C1C(C(=O)Nc2ccc(OC)cc2)C1C(=O)Nc1ccc(OC)cc1 (stereo not drawn),–,–,–,–,·,–
CCN(Cc1ccccc1)C(=O)COC(=O)CNC(=O)c1ccc(C)s1,–,–,–,–,–,–
COc1ccc(N(Cc2cc3cccc(C)c3[nH]c2=O)C(=O)C2CCCO2)cc1 (stereo not drawn),–,–,–,–,·,–
O=c1[nH]c(S)c(/C=C2\C=Nc3ccccc32)s1,–,–,–,–,·,62.2
COc1cc(/C=C/c2nc3ccccc3s2)cc(OC)c1O,–,–,–,–,–,55
COc1ccc(Cn2c(-c3ccc(OC)c(O)c3)nc3ccccc32)cc1O,–,–,–,–,–,–
O=C1CC(Cc2ccccc2)C(=O)N1c1ccccn1 (stereo not drawn),–,–,–,–,·,–
Nc1cc(Nc2ccc(Br)cc2)nc(N)n1,–,–,–,–,·,–
O=C(O)C1CCN(c2ccc(S(=O)(=O)N3CCOCC3)cc2[N+](=O)[O-])CC1,89,–,–,–,–,–
COC(=O)c1cc2c(=O)n3ccccc3nc2n(C(C)C)c1=N,·,+,·,·,·,·
Cc1cc(-c2nn(-c3ccccc3F)cc2CN2CCN(c3ccccn3)CC2)c(C)s1,–,–,–,–,–,–
CC1(C)C2CCC(C2)C1(C)NC(=O)CN1CCOCC1 (stereo not drawn),74.4,–,–,·,–,–
CC(=O)C1=C(S(=O)(=O)c2ccc(C)cc2)CS(=O)(=O)C1,–,–,–,–,–,78.0
O=C(OC1CCc2ccccc2C1=O)c1ccccc1O (stereo not drawn),–,–,54,·,–,–
Cc1cccn2c(=O)c3cc(C(=O)NC4CCCCC4)c(=N)n(CCN4CCOCC4)c3nc12,–,–,–,–,·,–
NNC(=O)c1ccc2c(c1)S(=O)(=O)NNC2=O,–,–,–,–,–,–
CC1CC(NC(=O)C2(C)CC2(Cl)Cl)CC(C)(C)C1 (stereo not drawn),–,–,–,·,–,–
Cc1ccc(NC(=O)CN2C(=O)N/C(=C/c3ccco3)C2=O)cc1,–,–,–,·,–,61.3
Cc1ccc(C=C2C(=O)c3ccccc3C2=O)o1,–,–,–,–,–,–
CN1CCc2nc3sc(C(=O)C45CC6CC(CC(C6)C4)C5)c(N)c3cc2C1,81[fluorescence artefact?],–,85,·,–,58
CCn1c2ccccc2c2cc(NC(=O)CNCC3CCCO3)ccc21 (stereo not drawn),–,–,–,–,–,51.6
CCN(CC)CCn1c(NCc2ccccn2)nc2ccccc21,77.1,–,85.0,·,–,–
COc1cccc(NC(=O)c2cc3c(=O)n4ccccc4nc3n(CC(C)C)c2=N)c1,–,–,–,–,–,–
CCCCCCCCCCCCCCCC[n+]1cccc(C(=O)N(CC)CC)c1,98[fluorescence artefact?],–,–,–,–,–
SMILES,14-3-3 Bad inh,Hck-Nef inh,Mcl1 Bid PPI,Calb biofilm kill,Bim-Mcl-1,Mcl1-Noxa inh
CCC1C/C(=C/c2ccco2)C(=O)/C(=C/c2ccco2)C1 (stereo not drawn),–,61.5,–,–,–,–
Nc1c(C(=O)Nc2nccs2)sc2nc(-c3cccs3)cc(C(F)(F)F)c12,–,–,–,·,–,–
COCCNc1cc(C)c(C#N)c2nc3ccccc3n12,–,70.4,–,·,–,–
CCOC(=O)c1c(CSc2ccsc2)n(C)c2cc(Br)c(O)c(CN(C)C)c12,–,–,–,–,·,60
CCCCCCCC[n+]1cccc(C(=O)N(CC)CC)c1,–,–,–,–,–,–
CCOc1ccc(C(=O)Nc2ccc(NC(=O)c3ccco3)c(Cl)c2)cc1Cl,–,–,–,·,–,–
Cc1ccc(-n2nnnc2SCC#N)cc1,71,–,–,–,–,–
COc1ccc(C2CC(c3ccc(OC)cc3)n3nc(NS(C)(=O)=O)nc3N2)cc1 (stereo not drawn),–,–,–,–,·,–
COc1ccc2oc(-c3ccc(C)c(NC(=O)CSc4ccc(Cl)cc4)c3)nc2c1,–,–,54,·,–,–
O=[N+]([O-])c1ccc2sc(SCc3nc4ccccn4c3Br)nc2c1,–,–,–,–,–,56
Cc1cccc(NC(=O)CCN2C(=O)C3C4C=CC(C4)C3C2=O)c1 (stereo not drawn),–,–,–,·,–,–
